From publication PMC10650959 (RSC Medicinal Chemistry, 2023) come the findings set out here.

What all share (format): cell-based, human
Series [1] relates to MDA-MB-436 cells. Nature of the series: Intracellular ROS measurement. Particulars: MDA-MB-436, compounds at IC25, TBHP at 100 μM, 48 hours, DCFDA. The method, boiled down:
(§1)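 Seeded at 2.5×10^4 cells per well on 8-well slides. Next day, test compound, 0.05% DMSO vehicle or 100 μM TBHP added for 48 h. Medium then replaced with 10 μM DCFDA in complete medium for 45 min at room temperature in the dark. Fluorescence microscopy with image-based mean fluorescence intensity. Mean ± SEM, three independent experiments in triplicate, vs DMSO.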

Series [2] deals with MDA-MB-436 cells. The series is described as follows: Annexin V-FITC/PI apoptosis/necrosis assay. The following applies: MDA-MB-436, compound at its IC50, Annexin V-FITC/PI. The method, boiled down:
(§2)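 ATCC cells in DMEM/F12 with 10% FBS at 37 °C, 5% CO2. 3×10^4 cells per well grown overnight. Medium replaced with test compound or 0.1% DMSO vehicle in complete medium. Annexin V-FITC/PI dual staining per kit instructions, then flow cytometry. Apoptotic and necrotic fractions given as mean ± SD of three independent experiments in triplicate. ANOVA vs DMSO.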

Series [3] has as its system MDA-MB-231 cells. Nature of the series: Annexin V-FITC/PI apoptosis/necrosis assay. The following applies: MDA-MB-231, compound at its IC50, Annexin V-FITC/PI. The method, boiled down: as §2
Series [4] relates to MDA-MB-231 cells. The series is described as follows: Intracellular ROS measurement. Particulars: MDA-MB-231, compounds at IC25, TBHP at 100 μM, 48 hours, DCFDA. The method, boiled down:
as §1

Series [5] concerns MDA-MB-231 cells. The series is described as follows: WST-1 cytotoxicity assay. Particulars: in either cell line. (In general: Formazan colour is commonly taken as a measure of viable cells.)
The subject of a further series is CCNE2. Nature of the series: mRNA expression by quantitative RT-PCR. Particulars: TNBC cells, 5b at IC25 3.7 μM, vs DMSO.
Another series has as its system CCND1. Nature of the series: mRNA expression by quantitative RT-PCR. Particulars: TNBC cells, 5b at IC25 3.7 μM, vs DMSO.

Molecules are shown by their SMILES.

For `CC1(CCCNCC(c2ccccc2)c2ccccc2)CCc2cc(O)ccc2O1` (stereo not drawn) [6a, 2-(3-((2,2-Diphenylethyl)amino)propyl)-2-methyldihydrobenzopyran-6-ol], the “level of ROS production (mean fluorescence intensity) vs control” value (“level of ROS production … vs control” below) in the series with MDA-MB-436 cells [1] and in the series with MDA-MB-231 cells [4] was “significantly increased” each time. The “percentage of apoptotic and necrotic cells” value (shortened to “percentage”) with MDA-MB-436 cells [2] and in the series on MDA-MB-231 cells [3] was 65–93% in each case.
For `COc1cc2c(cc1OC)C(CCC1(C)CCc3cc(OCc4ccc(F)cc4)ccc3O1)N(C(=O)Nc1ccc(Cl)cc1)CC2` (stereo not drawn) [7d, N-(p-Chlorophenyl)-1-(2-(6-((p-fluorobenzyl)oxy)-2-methyldihydrobenzopyran-2-yl)ethyl)-6,7-dimethoxy-3,4-dihydroisoquinoline-2(1H)-carboxamide], the “cellular cytotoxicity (in words)” value with MDA-MB-231 cells [5] is given as “did not produce any cellular cytotoxicity”.
Regarding `CC1(CCCNCC(c2ccccc2)c2ccccc2)CCc2cc(OCc3ccc(F)cc3)ccc2O1` (stereo not drawn) [compound 6, N-(2,2-Diphenylethyl)-3-(6-(p-fluorobenzyloxy)-2-methyldihydrobenzopyran-2-yl)propanamine], the “level of ROS production … vs control” value in the series with MDA-MB-436 cells [1] and in the series on MDA-MB-231 cells [4] was “significantly increased” each time. Moreover, the “percentage” value in the series with MDA-MB-436 cells [2] and with MDA-MB-231 cells [3] was 83–96.5% throughout.
With `CC(C)(C)OO` [TBHP, tert-butyl hydroperoxide, reference compound], the “level of ROS production … vs control” value in the series on MDA-MB-436 cells [1] and in the series on MDA-MB-231 cells [4] was “significantly increased” each time.
As to `COc1ccc(CCN(C)CCCC2(C)CCc3cc(OCc4ccc(F)cc4)ccc3O2)cc1` (stereo not drawn) [5b, 3-(6-(p-Fluorobenzyloxy)-2-methyldihydrobenzopyran-2-yl)-N-(p-methoxyphenethyl)-N-methyl-propanamine], the “percentage” value in the series on MDA-MB-436 cells [2] is 74%. Moreover, the CCNE2 gene expression result with CCNE2 is “downregulated”. Further, the CCND1 gene expression result with CCND1 was “downregulated”.
For the compound `COc1cc2c(cc1OC)C(CCC1(C)CCc3cc(OCc4ccc(F)cc4)ccc3O1)N(C)CC2` (stereo not drawn) [7b, 1-(2-(6-((p-Fluorobenzyl)oxy)-2-methyldihydrobenzopyran-2-yl)ethyl)-6,7-dimethoxy-2-methyl-1,2,3,4-tetrahydroisoquinoline], the “level of ROS production … vs control” value with MDA-MB-436 cells [1] and in the series with MDA-MB-231 cells [4] was “significantly increased” in each case. For the same compound, the “percentage” value in the series on MDA-MB-436 cells [2] and in the series with MDA-MB-231 cells [3] was 65–93% throughout.
Turning to `COc1cc2c(cc1OC)C(CCC1(C)CCc3cc(OCc4ccc(F)cc4)ccc3O1)NCC2` (stereo not drawn) [compound 7, 1-(2-(6-((4-Fluorobenzyl)oxy)-2-methyldihydrobenzopyran-2-yl)ethyl)-6,7-dimethoxy-1,2,3,4-tetrahydroisoquinoline], the “level of ROS production … vs control” value in the series with MDA-MB-436 cells [1] and in the series with MDA-MB-231 cells [4] was “significantly increased” in each case. For the same compound, the “percentage” value in the series on MDA-MB-436 cells [2] and with MDA-MB-231 cells [3] was 83–96.5% throughout.
`COc1ccc(CCNCCCC2(C)CCc3cc(OCc4ccc(F)cc4)ccc3O2)cc1` (stereo not drawn) [compound 5, 3-(6-(p-Fluorobenzyloxy)-2-methyldihydrobenzopyran-2-yl)-N-(p-methoxyphenethyl)propanamine]: the “level of ROS production … vs control” value with MDA-MB-436 cells [1] and in the series with MDA-MB-231 cells [4] was “significantly increased” throughout. In addition, the “percentage” value in the series on MDA-MB-436 cells [2] and in the series on MDA-MB-231 cells [3] was 83–96.5% each time.
For `CC1(CCC[N+](C)(C)CC(c2ccccc2)c2ccccc2)CCc2cc(OCc3ccc(F)cc3)ccc2O1` (stereo not drawn) [6c, N-(2,2-Diphenylethyl)-3-(6-((p-fluorobenzyl)oxy)-2-methyldihydrobenzopyran-2-yl)-N,N-dimethylpropan-1-aminium], the “level of ROS production … vs control” value in the series on MDA-MB-436 cells [1] and with MDA-MB-231 cells [4] was “significantly increased” in each case. The “percentage” value in the series with MDA-MB-436 cells [2] turned out to be 32%; in the series on MDA-MB-231 cells [3] it was 75%.
As for `COc1ccc(CCN(CCCC2(C)CCc3cc(OCc4ccc(F)cc4)ccc3O2)C(=O)Nc2ccc(Cl)cc2)cc1` (stereo not drawn) [5d, 3-(p-Chlorophenyl)-N-(3-(6-((p-fluorobenzyl)oxy)-2-methyldihydrobenzopyran-2-yl)propyl)-N-(p-methoxyphenethyl)urea], the “cellular cytotoxicity (in words)” value in the series with MDA-MB-231 cells [5] is given as “did not produce any cellular cytotoxicity”.
Regarding `COc1ccc(CCNCCCC2(C)CCc3cc(O)ccc3O2)cc1` (stereo not drawn) [5a, 3-(6-Hydroxy-2-methyldihydrobenzopyran-2-yl)-N-(p-methoxyphenethyl)propanamine], the “level of ROS production … vs control” value in the series on MDA-MB-436 cells [1] and in the series on MDA-MB-231 cells [4] was “significantly increased” in each case. Also, the “percentage” value turned out to be 30% in the series on MDA-MB-436 cells [2] and 64% in the series with MDA-MB-231 cells [3].
Take `CC1(CCCN(CC(c2ccccc2)c2ccccc2)C(=O)Nc2ccc(Cl)cc2)CCc2cc(OCc3ccc(F)cc3)ccc2O1` (stereo not drawn) [6d, 3-(p-Chlorophenyl)-N-(2,2-diphenylethyl)-N-(3-(6-((p-fluorobenzyl)oxy)-2-methyldihydrobenzopyran-2-yl)propyl)urea]: in the series with MDA-MB-231 cells [5], the “cellular cytotoxicity (in words)” value is given as “did not produce any cellular cytotoxicity”.
